Measurements gathered from unrelated publications.
ADRA2A: Alpha-2A adrenergic receptor (ADRA2A, Homo sapiens, UniProt P08913)
OPRD1: Delta-type opioid receptor (OPRD1, Homo sapiens, UniProt P41143)
HTR3A: 5-hydroxytryptamine receptor 3A (HTR3A, Homo sapiens, UniProt P46098)
PLG trypsin-like site: Plasminogen, trypsin-like site (PLG, Homo sapiens, UniProt P00747)
CA2: Carbonic anhydrase 2 (CA2, Homo sapiens, UniProt P00918)

The Ki of Cc1cc(O)cc(C)c1C[C@H](N)C(=O)N[C@H](C)C(=O)NCC(=O)N[C@@H](Cc1ccc(Cl)cc1)C(=O)N(C)CCC[C@@]1(c2ccc(F)cc2)OCc2cc(C#N)ccc21 is reported as 4.7 µM (ADRA2A; ligand displacement, radioligand).
The IC50 of CCC(C)[C@@H](CNC)N1CCN(CCCC2CCCCC2)[C@H](C(C)C)C1 (some centres unmarked) is reported as over 10 µM (OPRD1; cell-free assay).
For O=C(NCc1ccncc1)Nc1ccc(S(=O)(=O)N2CC3CCC(C2)O3)cc1, the Kd was 2 to 6 µM (Nicotinamide phosphoribosyltransferase (NAMPT, Homo sapiens, UniProt P43490); ligand displacement, FP).
With CCC(C)[C@@H](CNC)N1CCN(CCC23CC4CC(CC(C4)C2)C3)[C@H](C(C)C)C1 (some centres unmarked) the IC50 was over 10 µM (OPRD1; cell-free assay).
With COc1cc(C(=O)N2CC[C@@H](O)[C@@H](N)C2)cc2nc(-c3cc4ccccc4n3CC3CC3)n(C)c12 the EC50 was 50.1 µM (HTR3A; calcium signal, agonist).
For CC(C)(C)[C@H](NC(=O)[C@H](CCONC(=N)N)NC(=O)Cc1ccc(CN)cc1)C(=O)N[C@@H](CCCCN)C(=O)NCc1ccc(C(=N)N)cc1, the Ki was 21 µM (PLG trypsin-like site; enzyme activity, inhibitor; pH 8).
With Cc1cn([C@@H]2CC[C@H](OC(C(=O)O)C(=O)O)C2)c(=O)[nH]c1=O the IC50 was 20 µM (Gag-Pol polyprotein, reverse transcriptase (gag-pol, Human immunodeficiency virus 1, UniProt P03366); enzyme activity, inhibitor, radiometric).
The Ki of CC(C)(C)[C@H](NC(=O)[C@H](CCCNC(=N)N)NC(=O)Cc1ccc(CNC(=N)N)cc1)C(=O)N[C@@H](CCCNC(=N)N)C(=O)NCc1ccc(C(=N)N)cc1 is reported as 3.5 µM (PLG trypsin-like site; enzyme activity, inhibitor; pH 8).
The Ki of On1c(=S)ccc2ccccc21 is reported as 730 µM (CA2; enzyme activity, inhibitor, absorbance; pH 8).
CCOC(=O)c1cncn1[C@@H](C)c1ccc(C2(C(F)(F)F)N=N2)cc1 gave an IC50 of 9 µM (HTR3A; ion current, two-electrode voltage clamp; oocytes).
O=C(CCCOc1cccc(Br)c1)N[C@H]1C[C@@H]2C[C@@H]2C1=O (relative stereo) gave an EC50 of 0.2 µM (Transcriptional activator protein LasR (lasR, Pseudomonas aeruginosa, UniProt P25084, A127W); reporter gene, agonist).
With CNC[C@@H](Cc1ccc(O)cc1)N1CCN(CC2CCCCCC2)[C@@H](C(C)C)C1 the IC50 was over 10 µM (OPRD1; cell-free assay).
C[C@H](N)Cn1ncc2ccc3c(c21)CCCO3 gave a Ki of 6.26 µM (ADRA2A; ligand displacement, radioligand).
The EC50 of CS(=O)(=O)c1cccc(OCCCC(=O)N[C@H]2C[C@@H]3C[C@@H]3C2=O)c1 (relative stereo) is reported as 0.35 µM (Transcriptional activator protein LasR (lasR, Pseudomonas aeruginosa, UniProt P25084, A127W/Y93F); reporter gene, agonist).
CCC(C)[C@@H](CNC)N1CCN(CCC2CC3CCC2C3)[C@H](C(C)C)C1 (some centres unmarked) has an IC50 of over 10 µM (OPRD1; cell-free assay).
The Ki of CC(C)(C)[C@H](NC(=O)[C@H](CCCNC(=N)N)NC(=O)Cc1ccc(CNC(=N)N)cc1)C(=O)N[C@@H](CCONC(=N)N)C(=O)NCc1ccc(C(=N)N)cc1 is reported as 3.1 µM (PLG trypsin-like site; enzyme activity, inhibitor; pH 8).
The Ki of O=c1c(O)c(-c2ccc(O[C@@H]3O[C@H](CO)[C@@H](O)[C@H](O)[C@H]3O)c(O)c2)oc2cc(O)cc(O)c12 is reported as 0.0222 µM (CA2; enzyme activity, inhibitor, absorbance).
